Bioassay records as filed in PubChem.
Sampled rows, rich in hits. Any-hit rate of the full collection: about 1.5%.
APJ antagonist = antagonists of human APJ apelin receptor; CHO-K1 APJ beta-arrestin complementation, luminescence; inhibition, % at 20 µM; 330,000 compounds, 0.32% hits;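 active means inhibition above about 40% at 20 µM, limit read from the data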;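 further: cells challenged with 10 nM apelin-13 agonist together with compound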
Target sequence (P35414 whole entry, looked up): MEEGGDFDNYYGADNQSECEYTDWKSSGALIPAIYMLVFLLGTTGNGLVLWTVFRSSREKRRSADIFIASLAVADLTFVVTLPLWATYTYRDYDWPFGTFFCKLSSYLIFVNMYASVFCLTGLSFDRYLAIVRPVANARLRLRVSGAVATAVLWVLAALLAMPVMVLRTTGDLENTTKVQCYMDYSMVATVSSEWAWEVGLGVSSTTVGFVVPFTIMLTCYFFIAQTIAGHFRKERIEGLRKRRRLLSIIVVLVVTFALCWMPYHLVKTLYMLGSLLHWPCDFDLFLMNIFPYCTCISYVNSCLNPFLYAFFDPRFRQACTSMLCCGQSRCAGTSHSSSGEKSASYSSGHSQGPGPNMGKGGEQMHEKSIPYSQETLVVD
CCR6 antagonist = antagonists of human CCR6 receptor. P51684. CHO-K1 CCR6 PathHunter beta-arrestin, luminescence, CCL20-stimulated. inhibition, % at 20 µM. 340,000 compounds, 0.49% hits. AID 493098;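 active means compounds whose inhibition of the agonist-driven luminescence signal at 20 µM reaches about 50%, limit read from the data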;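 further: cells stimulated with CCL20 at 14 nM final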
hiPSC survival = hiPSC single-cell survival enhancement | ATPlite luminescence; 100% = ROCK inhibitor wells, 0% = DMSO | 360,000 compounds, 0.044% hits | survival enhancement, % at 20 µM; in the data active means survival enhancement above about 18%;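 further: cells exposed to compounds for 16 hours before the ATP read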
EBI2 block = blocks human EBI2 receptor beta-arrestin signaling. EBI2 beta-arrestin recruitment, luminescence, 7a,25-OHC stimulated. P32249. inhibition, % at 5 µM. 360,000 compounds, 0.81% hits; in the data active means inhibition above about 38%;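 further: enzyme fragment complementation signal reports receptor beta-arrestin coupling in cells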
CXCR6 block = inhibitors of human CXCR6 receptor | O00574 | CHO-K1 PathHunter CXCR6 beta-arrestin, luminescence | inhibition, % at 20 µM | 360,000 compounds, 0.36% hits | AID 602244; in the data active means inhibition above about 34%, passing the limit was not always enough;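 further: antagonist mode with CXCL16 agonist at 10 nM final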
APJ agonist = APJ receptor agonism | activation, % at 20 µM | 330,000 compounds, 0.11% hits | CHO-K1 APJ PathHunter beta-arrestin, luminescence; 0% DMSO wells, 100% apelin;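 active means activation more than six SD over the plate average, tested at 20 µM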
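Test system: CHO-K1 APJ beta-arrestin complementation cell line | Compound: Single test compound dose, 20 µM final, 1% DMSO | Incubation: Compound 90 min 25 °C, reagent 1 h | Measured by: beta-gal luminescence | Read-out basis: APJ–arrestin association signal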
Of the large screens only hits and unclear results are named; the others gave an inactive call; ! = not active in a repeat.

O=C1C=CC(=O)N1c1ccc(OC(F)F)cc1	CXCR6 block 103 (no result: APJ antagonist, CCR6 antagonist, APJ agonist)
Cc1ccc(NC(=O)c2ccc(S(=O)(=O)N3CCCCC3)cc2)nc1	none
Cc1cccc(NC(=S)NC(=O)c2cc(-c3ccccc3)nc3ccccc23)c1	none
COc1ccc(S(=O)(=O)N2CCN(C(=O)COc3ccccc3)CC2)cc1	none
CC(=NNc1ccc2ccccc2n1)c1ccccc1O	CXCR6 block 56 (no result: APJ antagonist, CCR6 antagonist, APJ agonist)
CCOC(=O)C(=Cc1ccc(OCc2ccc([N+](=O)[O-])cc2)c(OC)c1)C(=O)OCC	EBI2 block 54
Oc1c(I)cc(Cl)c2cccnc12	CCR6 antagonist 55, CXCR6 block 36
C[C@@H]1O[C@H](C2CC2)Cc2[nH]c(=S)[nH]c(=O)c21	none (no result: APJ antagonist, CCR6 antagonist, APJ agonist)
CCc1nnc(NC(=O)c2cccc(C(=O)Nc3nnc(CC)s3)n2)s1	CCR6 antagonist 73, CXCR6 block 52 (no result: APJ antagonist, APJ agonist)
CNC(=S)N1N=C(c2ccc(Br)cc2)CC1c1ccc(N(C)C)cc1 (stereo not drawn)	EBI2 block 94
O=C(C=Cc1ccccc1)CC(c1ccccc1)N1CCOCC1 (stereo not drawn)	EBI2 block 48 (no result: APJ antagonist, APJ agonist)
CCOC(=O)c1ccc(N=Cc2nc(-c3ccccc3)oc2OC(C)=O)cc1	CCR6 antagonist 50
CCOC(=O)CS(=O)(=O)c1nc(-c2ccc(F)cc2)cc(C(F)(F)F)n1	CCR6 antagonist 52, EBI2 block 60, CXCR6 block 67
Cc1ccc(S(=O)(=O)N2CCCCC2)cc1NC(=O)COC(=O)c1cccn1C	none
CC1CNCCN1S(=O)(=O)c1cccc2cnccc12 (stereo not drawn)	hiPSC survival 20!
Cc1cc(OCC(=O)N2CCCC2)ccc1Cl	none
CCS(=O)(=O)c1ncc(Cl)c(C(=O)Nc2ccccc2OC)n1	EBI2 block 79
CC(NC(=O)/C=C/c1ccccc1)c1ccccc1 (stereo not drawn)	none
Cc1cccc(Nc2nc(-c3sc(C)nc3C)cs2)c1	EBI2 block 57
CCN(CC)c1ccc(/C=C(/C#N)c2nc3ccc(C)cc3[nH]2)c(OC(C)C)c1	CCR6 antagonist 52
CCOC(=O)c1cnc(-n2nc(C)cc2C)nc1NC(C)c1ccccc1 (stereo not drawn)	EBI2 block 51
COC(=O)N/N=C/c1ccc(OS(=O)(=O)c2ccc(C)cc2)c(OC)c1	none
CC(OC(=O)c1cccc(S(=O)(=O)N2CCN(C)CC2)c1)C(=O)Nc1ccc(C(N)=O)cc1 (stereo not drawn)	hiPSC survival 21
CCCCCCn1cc(CN2CC(N3CCCCC3)CS2(=O)=O)nn1 (stereo not drawn)	none (no result: APJ antagonist, CCR6 antagonist, APJ agonist)
CCOC(=O)c1cc(-c2ccc(F)cc2)nc2c1c(=O)[nH]c(=O)n2Cc1ccccc1	none
O=C(N/N=C/c1cc([N+](=O)[O-])ccc1O)c1ccc2c(c1)OCCO2	EBI2 block 76
C/C(=N\Nc1nc2ccccc2nc1C)c1ccccc1O	none
CCCCCCCCCC(=O)OCC(O)CO (stereo not drawn)	none
O=S(=O)(c1cccc2ccccc12)N1CCCCC1	none
O=C(c1ccccc1)N1CCN(c2ncccn2)CC1	none
CCOc1ccccc1-c1c2cc(O)c(=O)cc-2oc2cc(O)c(O)cc12	CCR6 antagonist 56 (no result: APJ antagonist, APJ agonist)
CC(C)c1ccc(NC(=S)Nc2ccc3[nH]c(=O)[nH]c3c2)cc1	none
COc1ccc(CS(=O)(=O)/C(Cl)=C(/Cl)C(=O)Nc2ccc(OC)nc2)cc1	hiPSC survival 37, EBI2 block 72
COc1ccc(NC(=O)CSc2nc(N)cc(N)n2)cc1S(=O)(=O)N1CCCCC1	none
O=C(Nc1cc(S(=O)(=O)Nc2ccc(Cl)cc2)ccc1N1CCCCC1)c1ccc(F)cc1	none
COc1cc(C(=O)NC(=S)Nc2ccc([N+](=O)[O-])cc2)cc(OC)c1OC	APJ antagonist 41
O=C(NC(c1ccc(Cl)cc1)c1cc(Cl)c2cccnc2c1O)c1cccnc1 (stereo not drawn)	EBI2 block 65 (no result: APJ antagonist, APJ agonist)
COc1cc(/C=C2\SC(=O)N(Cc3ccc(Cl)cc3)C2=O)cc([N+](=O)[O-])c1O	CCR6 antagonist 56 (no result: APJ antagonist, APJ agonist)
COc1cc(/C=N/NC(=O)COc2cccc(F)c2)ccc1OS(=O)(=O)c1ccc(C)cc1	none
Cc1ccc(CC(=O)OC(C)C(=O)NC2CCCCC2C)cc1C (stereo not drawn)	none
Cc1ccc(NC(=O)CNC(=O)c2cccc(C)c2)nc1	none
Cc1cccc(Nc2nc(-c3ccncc3)cs2)c1	none
COc1cc(/C=C/c2cc(OC(C)=O)c3ccccc3n2)c(OC(C)=O)c([N+](=O)[O-])c1	CCR6 antagonist 63
COc1ccccc1N1CCN(C(=O)/C=C/c2cccc([N+](=O)[O-])c2)CC1	none
CC(=O)c1ccc(OCc2cc(C(=O)N(C)CC3COc4ccccc4O3)no2)cc1 (stereo not drawn)	none (no result: APJ antagonist, CCR6 antagonist, APJ agonist)
Cc1cc(/C=C(\C#N)C(=O)NCc2cccs2)c(C)n1-c1ccccc1F	EBI2 block 51
CC(=O)Nc1ccc(NC(=O)c2nc(S(=O)(=O)Cc3cccc(C)c3)ncc2Cl)cc1	CCR6 antagonist 58, CXCR6 block 47
CCOC(=O)C(=O)N(C)c1c(CC)nc2c(OCc3cc(Cl)cc(Cl)c3)cccn12	none (no result: APJ antagonist, CCR6 antagonist, APJ agonist)
O=C(O)C1Nc2c(Cl)cc(Cl)c(Cl)c2C2C=CCC12 (stereo not drawn)	none (no result: APJ antagonist, APJ agonist)
Nc1ncnc2c1ncn2[C@@H]1O[C@H](C(=O)NS(=O)(=O)c2cccs2)[C@@H](O)[C@H]1O	none (no result: APJ antagonist, CCR6 antagonist, APJ agonist)
CCC(C)C(=O)N1c2ccccc2C(=C2SC(C(=O)OC)=C(C(=O)OC)S2)C(=S)C1(C)C (stereo not drawn)	EBI2 block 52
CCN(CC)c1ccc(NC2=C(Cl)C(=O)c3ccccc3C2=O)cc1	CCR6 antagonist 57 (no result: APJ antagonist, APJ agonist)
CCc1sc(C(=O)N2CCN(C(=O)c3ccccc3)CC2)cc1C	none
O=c1cc2oc3cc(O)c(O)cc3c(-c3ccccc3O)c-2cc1O	none (no result: APJ antagonist, APJ agonist)
CCCCCCCCCCCCCCC[C@@H](O)[C@@H](N)CO	CCR6 antagonist 68 (no result: APJ antagonist, APJ agonist)
N#CCc1ccc(NC(=O)c2cc(S(=O)(=O)N3CCOCC3)ccc2Cl)cc1	none
CCN(CC)c1ccc(/C=N/N=C(c2ccccc2)c2ccccc2)c(O)c1	EBI2 block 66
COc1ccc(S(=O)(=O)Nc2ccc3c(c2)C(=O)N([C@H](C)CO)C[C@H](C)[C@@H](CN(C)C(=O)NC2CCCCC2)O3)cc1	hiPSC survival 22
NC1=NC[C@H](c2ccccc2)N1CCCCC1CCCCC1	none
CCn1c(SCC(=O)N2CCC(C)CC2)nc2c1c(=O)n(C)c(=O)n2C	none
Cc1c(C(=O)NC(=S)Nc2ccc(NC(=O)c3cccs3)cc2)cccc1[N+](=O)[O-]	CCR6 antagonist 58
CN(C)c1ncc(C2=C(Cl)C(=O)C(N3CCCC3)=C(Cl)C2=O)s1	CCR6 antagonist 91
Cc1ccccc1NC(=S)NC(=O)c1cc(-c2ccccc2)nc2ccccc12	CCR6 antagonist 56
COC(CNC(=O)c1ccc2c3c(onc13)-c1ccccc1C2=O)OC	CXCR6 block 56 (no result: CCR6 antagonist)
Cc1ccc(C(=O)NC(=S)Nc2ccc(-c3ccc(CO)o3)cc2)cc1	none
